# Shown are actives, neighbours in structure and some others; about 2.8% of the full set was active somewhere.
# DENV2 CPE rescue: protects cells from dengue virus 2 cytopathic effect | AID 651640 | 350,000 compounds, 1.7% hits | DENV2-infected cells, cytopathic effect rescue, plate reader | CPE inhibition, % at 9.99 µM; in the data active = CPE inhibition above about 20%, passing the limit was not always enough; inconclusive = no clear call, values can overlap the other calls; tested in BHK-21 cells;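 note: 0% = median of neutral control wells and 100% = median of positive control wells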
# E-sel inducer: induces E-selectin expression in human endothelial cells; activation, % at 7.58 µM; HUVEC E-selectin immunofluorescence imaging; normalized: neutral wells 0, TNF-alpha wells 100; 260,000 compounds, 0.37% hits; AID 686992;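 active = mean E-selectin-positive cell signal at least 10% of the positive control, reached in at least 60% of replicates, without over 20% cell loss; inconclusive = no rule given, readout overlaps actives, possibly toxicity-flagged; inactive = the rest, including those meeting only one limit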
# Target sequence (P16581 whole entry, looked up): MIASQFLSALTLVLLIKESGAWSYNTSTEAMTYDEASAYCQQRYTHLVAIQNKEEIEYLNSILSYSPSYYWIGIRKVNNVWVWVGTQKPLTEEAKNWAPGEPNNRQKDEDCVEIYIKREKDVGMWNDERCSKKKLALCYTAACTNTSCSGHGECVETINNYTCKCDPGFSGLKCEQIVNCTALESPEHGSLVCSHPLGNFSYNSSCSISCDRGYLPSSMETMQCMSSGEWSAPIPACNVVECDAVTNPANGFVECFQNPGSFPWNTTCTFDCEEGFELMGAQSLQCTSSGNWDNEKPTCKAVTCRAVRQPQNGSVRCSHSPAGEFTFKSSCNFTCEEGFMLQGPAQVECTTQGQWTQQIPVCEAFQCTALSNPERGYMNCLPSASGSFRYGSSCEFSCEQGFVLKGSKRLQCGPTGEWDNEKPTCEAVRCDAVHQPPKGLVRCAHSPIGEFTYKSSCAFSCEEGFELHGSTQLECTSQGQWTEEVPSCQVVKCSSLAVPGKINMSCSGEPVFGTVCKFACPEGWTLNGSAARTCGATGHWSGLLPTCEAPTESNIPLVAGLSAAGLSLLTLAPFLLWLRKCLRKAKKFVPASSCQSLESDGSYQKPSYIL
#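 System: HUVEC, human umbilical vein endothelial cells; quantity: 3,000 cells/well; buffer or medium: EGM-2 medium, gelatin-coated wells; dosing: single-point compound dose; detection: immunofluorescence imaging; evaluation: % PE-positive cells; benchmarks: TNF-alpha, DMSO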
# SIRT5 inh: inhibitors of human sirtuin-5 desuccinylase | 330,000 compounds, 1.1% hits | AID 652115 | inhibition, % at 15 µM | Q9NXA8 | Purified SirT5, succinyl-peptide AMC, trypsin-coupled fluorescence; in the data active = inhibition above about 15%; inconclusive = no clear call, values can overlap the other calls
# * marks the source's active call; other numbers are inactive results; ? = inconclusive; nt = no result given.
SMILES,DENV2 CPE rescue,E-sel inducer,SIRT5 inh
COc1ccc(C=C2SC(=S)N(CCCC(=O)Nc3ccc(C(=O)O)c(O)c3)C2=O)cc1OC,-7,0,53*
C/C=C/c1ccc([C@H]2[C@@H](CNC(C)C)N(C(=O)c3ccccn3)[C@H]2CO)cc1,nt,0,nt
Cc1ccc([C@@H]2[C@@H]3C(=O)N(C)C(=O)[C@@H]3[C@]3(C)C(=O)N(Cc4ccccc4)CC(=O)N23)o1,-4,0,-2
C[C@H](CO)N1C[C@H](C)[C@H](CN(C)C)Oc2ccc(NC(=O)Cc3cn(C)c4ccccc34)cc2C1=O,-2,37*,1
CO[C@H]1CN(C)C(=O)c2ccc(NC(=O)c3ccccc3)cc2OC[C@@H](C)N(C(C)=O)C[C@@H]1C,-6,0,0
COc1ccccc1CNC(=O)C[C@H]1CC[C@H](NC(=O)CC2CC2)[C@@H](CO)O1,5,0,8
COc1ccc(NC(=O)N(C)C[C@H]2OCCCC[C@@H](C)Oc3ccc(NC(=O)Nc4ccc(F)cc4)cc3C(=O)N([C@H](C)CO)C[C@H]2C)cc1,-1,1,5
COc1ccc(CN2CCC[C@]3(N[C@H](c4ccc(C)cc4)[C@@H]4C(=O)N(Cc5ccccc5)C(=O)[C@@H]43)C2=O)cc1,25*,nt,0
Cc1ccccc1NC(=S)N1CCC(C(=O)c2ccc(F)cc2)CC1,2,nt,4
CC(=O)c1ccc(Nc2ncnc3ccc(Br)cc23)cc1,-1,3,nt
Cc1ccc(CNC(=O)COC(=O)CCC(=O)c2cccs2)cc1,1,0,19*
CCCNC(=O)C[C@H]1CC[C@@H]2[C@H](COC[C@@H](O)CN2C(=O)Nc2ccc3c(c2)OCO3)O1,-10,0,-3
CCC(=O)N1CCC2(CC1)CN(Cc1cc(F)ccc1F)[C@H](CO)c1c2c2ccc(OC)cc2n1C,-5,0,3
O=C(C[C@H]1C=C[C@H](NS(=O)(=O)c2ccc(F)cc2)[C@@H](CO)O1)NCc1ccccc1F,6,0,-1
C[C@H](CO)N1C[C@H](C)[C@@H](CN(C)C(=O)C2CCCCC2)OCCCC[C@H](C)Oc2ccc(NC(=O)Nc3ccc(F)cc3)cc2C1=O,2,1,22*
Cc1noc(C)c1S(=O)(=O)N(C)C[C@H]1OCCCC[C@@H](C)Oc2ccc(NC(=O)Nc3ccc(F)cc3)cc2C(=O)N([C@H](C)CO)C[C@@H]1C,-7,0,-9
COc1ccc(-c2cn(CC[C@H]3CC[C@H](NC(=O)CCN4CCCCC4)[C@@H](CO)O3)nn2)cc1,-3,1,-1
Cn1cnc(S(=O)(=O)N2CCCCN3[C@H](C2)[C@H](c2ccc(C4=CCCC4)cc2)[C@@H]3CO)c1,-3,nt,1
O=C(c1cccnc1)N1C[C@H]2[C@@H](c3ccccc31)[C@H](CO)N2C(=O)Nc1ccc(F)cc1,67*,1,8
COCC(=O)Nc1ccc2c(c1)[C@@H]1C[C@@H](CC(=O)NCCc3ccccc3)O[C@@H](CO)[C@@H]1O2,8,3,3
CCn1c(N2CCN(S(=O)(=O)CC)CC2)nc2ccccc21,0,nt,2
Cc1ccc(NC(=O)N2CCN(C(=O)c3ccco3)CC2)cc1Cl,38*,0,-1
C[C@H](CO)N1C[C@H](C)[C@H](CN(C)CC2CC2)Oc2ccc(NC(=O)CCCCCC(=O)Nc3ccccc3N)cc2CC1=O,13,2,0
O=C(c1cccnc1)N1C[C@H]2[C@@H](c3ccccc31)[C@@H](CO)N2C(=O)Nc1ccc(F)cc1,-10,1,5
CNC[C@H]1Oc2ccc(NC(=O)c3ccncc3)cc2CC(=O)N([C@@H](C)CO)C[C@@H]1C,-4,0,3
SMILES,DENV2 CPE rescue,E-sel inducer,SIRT5 inh
C[C@@H]1CN([C@@H](C)CO)C(=O)CCCn2nncc2CO[C@H]1CN(C)C(=O)Nc1ccc(C(C)(C)C)cc1,22*,0,2
Cc1cccc(NC(=O)Nc2ccc3c(c2)C(=O)N(C)[C@H]2CC[C@H](CC(=O)NCc4ccccc4Cl)O[C@@H]2CO3)c1,nt,0,nt
Cc1ccccc1C(=O)NC(=S)NCCC1=CCCCC1,-5,nt,35*
O=C(Nc1ccc(F)cc1)N1CCCCN2[C@@H](CO)[C@H](c3ccc(-c4ccccc4F)cc3)[C@@H]2C1,3,nt,2
CN1CCN(C(=O)C[C@@H]2CC[C@H]3[C@@H](COC[C@H](O)CN3CC3CCCC3)O2)CC1,-11,0,-2
C[C@H]1CN([C@@H](C)CO)C(=O)c2cccc(NS(C)(=O)=O)c2O[C@@H]1CN(C)Cc1ccc(C(=O)Nc2ccccc2N)cc1,75*,nt,-3

# Compound activity deposited in PubChem by Broad Institute.
